Measurements from ChEMBL document CHEMBL1140564, “Macrocyclic ureas as potent and selective Chk1 inhibitors: an improved synthesis, kinome profiling, structure-activity relationships, and preliminary pharmacokinetics” (Bioorg Med Chem Lett, 2007).
Calls of active or inactive are those of the source. The calls are words filed in the database; no cut-off is given here.

Legend:
NCI-H1299 = test: Inhibition of doxorubicin-induced cell cycle arrest in H1299 cells at G2/M phase by FACS assay; assay type: functional, cell-based; settings: Homo sapiens
Procedure, shortened: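 H1299 cells treated with 500 nM doxorubicin to induce G2/M arrest, with or without inhibitor at various concentrations, up to 10 μM. Cells stained with propidium iodide and DNA content analysed by FACS. EC50 for abrogation of the Dox-induced G2/M checkpoint.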

HeLa = test: Cytotoxicity against HeLa cells by MTS assay; assay type: functional, cell-based; settings: Homo sapiens
[1] = Cell cycle arrest in H1299 cells by accumulation at G2/M phase by FACS assay; assay type: functional, cell-based; settings: Homo sapiens, NCI-H1299
[2] = molecular target: T1, Serine/threonine-protein kinase Chk1 (Homo sapiens, UniProt O14757); test: Inhibition of Chk1
T1 sequence (O14757 whole entry): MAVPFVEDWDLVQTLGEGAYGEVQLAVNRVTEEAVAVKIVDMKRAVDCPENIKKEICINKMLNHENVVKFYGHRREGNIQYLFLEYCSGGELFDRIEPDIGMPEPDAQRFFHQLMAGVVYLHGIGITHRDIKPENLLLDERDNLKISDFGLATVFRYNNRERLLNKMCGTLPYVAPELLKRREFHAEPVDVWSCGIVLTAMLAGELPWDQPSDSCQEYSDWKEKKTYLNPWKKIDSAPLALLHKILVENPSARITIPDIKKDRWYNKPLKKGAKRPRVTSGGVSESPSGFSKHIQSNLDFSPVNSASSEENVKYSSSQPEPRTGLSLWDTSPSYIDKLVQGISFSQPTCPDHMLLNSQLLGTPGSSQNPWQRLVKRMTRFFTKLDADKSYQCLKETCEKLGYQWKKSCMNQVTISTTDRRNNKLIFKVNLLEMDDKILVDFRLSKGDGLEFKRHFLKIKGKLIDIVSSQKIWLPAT

| SMILES | Activity (NCI-H1299) | EC50 (HeLa) [nM] | Activity [1] | IC50 [2] [nM] | EC50 (NCI-H1299) [nM] | EC50 [1] [nM] |
| --- | --- | --- | --- | --- | --- | --- |
| N#Cc1ncc2nc1OCCCCOc1cc(NC(=O)c3ccncc3)c(Cl)cc1NC(=O)N2 | inactive | 24300 | inactive | 4 |  |  |
| N#Cc1ncc2nc1OC/C=C\COc1cc(OCCO)c(Cl)cc1NC(=O)N2 |  | > 59300 |  | 1 | 1900 | > 10000 |
| CCN(CC)c1cc2c(cc1Cl)NC(=O)Nc1cnc(C#N)c(n1)OCCCCO2 |  | > 59300 |  | 23 | > 10000 | > 10000 |
| CN(C)c1cc2c(cc1Cl)NC(=O)Nc1cnc(C#N)c(n1)OCCCCO2 |  | 54500 |  | 2 | 540 | > 10000 |
| N#Cc1ncc2nc1OC/C=C\COc1cc(NC(=O)OCCN3CCOCC3)c(Cl)cc1NC(=O)N2 |  | > 59300 |  | 3 | > 10000 | > 10000 |
| CN(C)c1cc2c(cc1Cl)NC(=O)Nc1cnc(C#N)c(n1)OC/C=C\CO2 |  | 18700 |  | 2 | 1700 | > 10000 |
| N#Cc1ncc2nc1OC/C=C\COc1cc(N(CCO)CCO)c(Cl)cc1NC(=O)N2 | inactive | 34100 | inactive | 1 |  |  |
| N#Cc1ncc2nc1OCCCCOc1cc(OCCCN3CCOCC3)c(Cl)cc1NC(=O)N2 |  | 5000 |  | 1 | > 10000 | > 10000 |
| N#Cc1ncc2nc1OCCCCOc1cc(N3CCOC3=O)c(Cl)cc1NC(=O)N2 | inactive | > 59300 | inactive | 6 |  |  |
| N#Cc1ncc2nc1OC/C=C\COc1cc(OC(=O)N3CCC(N4CCCCC4)CC3)c(Cl)cc1NC(=O)N2 |  | 1200 |  | 1 | > 10000 | > 10000 |
| N#Cc1ncc2nc1OCCCCOc1cc(OCCO)c(Cl)cc1NC(=O)N2 |  | > 59300 |  | 8 | 3200 | > 10000 |
| CNc1cc2c(cc1Cl)NC(=O)Nc1cnc(C#N)c(n1)OC/C=C\CO2 |  | > 59300 |  | 2 | > 10000 | > 10000 |
| COCCCOc1cc2c(cc1Cl)NC(=O)Nc1cnc(C#N)c(n1)OCCCCO2 | inactive | 13900 | inactive | 3 |  |  |
| N#Cc1ncc2nc1OC/C=C\COc1cc(O)c(Cl)cc1NC(=O)N2 |  | 45700 |  | 0.3 | 700 | > 10000 |
| N#Cc1ncc2nc1OC/C=C\COc1cc(N)c(Cl)cc1NC(=O)N2 |  | > 59300 |  | 0.3 | < 30 | > 10000 |
| N#Cc1ncc2nc1OCCCCOc1cc(OCCCO)c(Cl)cc1NC(=O)N2 |  | > 59300 |  | 1 | 2500 | > 10000 |
| N#Cc1ncc2nc1OCCCCOc1cc(N)c(Cl)cc1NC(=O)N2 |  | 3400 |  | 1 | < 30 | 2600 |
| N#Cc1ncc2nc1OCCCCOc1cc(P(=O)(O)O)c(Cl)cc1NC(=O)N2 | inactive | 17400 | inactive | 8 |  |  |
